High-throughput results as filed in PubChem.
MC4R barr agon = agonists of human melanocortin 4 receptor (MC4R) beta-arrestin; P32245; U2OS MC4R beta-arrestin complementation, luminescence; percent of melanotan II response, DMSO zero; activation, % at 8.9 µM; hit rate 0.98% among 360,000;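 active = activation above a per-plate cutoff, the mean activation of sample wells on that plate plus 3 SD, cut at about 8% in these data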
MOR-DOR ag = OPRM1-OPRD1 heterodimerization agonism | cells, luminescence | hit rate 0.3% among 340,000 | activation, % at 9.3 µM | AID 504326; in the data active = activation above about 18%;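 also: 0% = vehicle-treated cells and 100% = reference agonist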
HTR5A ag = counter-screen for OPRM1-OPRD1 agonists: human HTR5A agonism | P47898 | HTR5A agonist assay, luminescence, cell-based | activation, % at 9.3 µM | hit rate 0.61% among 340,000; in the data active = activation mostly above about 9.5%, no sharp cut-off; inactive = mostly below about 7.6%;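 also: 0% = cells with vehicle only and 100% = reference agonist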
MC4R antagonist = blocks human MC4R cAMP signaling; P32245; MC4R-expressing cells, MTII-stimulated cAMP, LANCE TR-FRET; inhibition, % at 6.5 µM; hit rate 0.48% among 360,000;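 active = inhibition above its plate's cutoff, the mean of tested wells on that plate plus 3 SD, cut at about 29% in these data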;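 also: 0% = Melanotan II alone and 100% = Melanotan II plus saturating MCL0020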
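Material: human MC4R-expressing U2OS cells. Probe or stimulus: Melanotan II challenge. Dosing: 6.5 µM single dose. Times: 30-min compound, 1-h challenge, 1-h detection, room temperature. Technique: TR-FRET with Eu-cAMP and labeled anti-cAMP, 671 nm. Replication: singlicate.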
OPRM1-OPRD1 inv = inverse agonist of human OPRM1-OPRD1 heterodimerization. P35372+P41143. hit rate 0.21% among 340,000. cell-based MOR-DOR heterodimer luminescence, inverse agonism. inhibition, % at 9.3 µM; in the data active = inhibition above about 22%, passing the limit was not always enough;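 also: 0% = cells with DMSO and 100% = wells without cells with DMSO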
HTR5A inv ag = HTR5A inverse agonism, opioid heterodimer counter-screen; P47898; HTR5A cell line, luminescence; inhibition, % at 9.3 µM; hit rate 0.083% among 340,000; in the data active = inhibition mostly above about 23%, no sharp cut-off; inactive = mostly below about 18%;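 also: 0% = cells with DMSO and 100% = no-cell wells with DMSO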
* = called active by the depositor; i = inactive; nt = no result given. Compounds with a hit are over-represented: about 2.4% of the library has one in this group of screens.

SMILES	MC4R barr agon	MOR-DOR ag	HTR5A ag	MC4R antagonist	OPRM1-OPRD1 inv	HTR5A inv ag
O=C(N[C@@H]1C/C=C\C[C@H](CC(=O)N(CCO)Cc2ccccc2)C(=O)NC[C@@H](c2ccccc2)OC1=O)OCC1c2ccccc2-c2ccccc21	1	2	10	13	-9	5
CCOC(=O)c1ccc(N2C(=O)CC(N3CCCC(C)C3)C2=O)cc1 (stereo not drawn)	2	2	6	29*	-9	6
COc1cccc(/C(O)=C2/C(=O)C(=O)N(CCN(C)C)C2c2ccc(Br)cc2)c1 (stereo not drawn)	1	-3	10*	2	16	-28
COc1cccc(C(=O)Nc2ccc(C)cc2)c1	-2	0	-1	6	-2	26
O=[N+]([O-])/C=C1/CCCCCN1	1	0	-6	13	-1	18
c1ccc(-c2ccc(CN3C[C@@H]4C(c5ccccc5)C5(c6cccnc6)CC4(C5)[C@H]3c3ccccc3)cc2)cc1 (stereo partly drawn)	-1	0	3	3	-2	-22
O=C1C=CC(=O)c2c(O)c(N3CCN(CCO)CC3)c(Cl)c(O)c21	-2	21*	-3	-21	-109	11
CN(C)S(=O)(=O)c1ccc2nc(NC(=O)c3cccnc3)sc2c1	-1	-1	3	5	8	-7
Cc1ccc(NC(=O)c2ccccc2O)cc1	1	-2	-4	9	10	10
CCN(CCNCC(O)COCc1ccc(Cl)cc1)c1cccc(C)c1 (stereo not drawn)	3	7	3	0	-30	-6
CC(=O)Nc1cccc(-c2cc(NC(C)=O)c3ncc(-c4cccc(C(C)=O)c4)n3c2)c1	8.6*	nt	nt	8	nt	nt
CCN1CCN(C2=C(NS(=O)(=O)c3ccc(NC(C)=O)cc3)C(=O)c3ccccc3C2=O)CC1	-4	0	0	-14	3	1
O=C(C1=NN(c2ccccc2)C2C(=O)N(c3ccccc3Cl)C(=O)C12)c1ccccc1 (stereo not drawn)	9.1*	3	3	14	-18	3
CC(C)(C)C(=O)N1CCC(O)(CS(=O)(=O)Cc2ccc(Cl)cc2)CC1	-1	-3	12*	-3	14	-38
COc1cccc(C(=O)COc2ccc3ccc(=O)oc3c2)c1	-3	-1	12*	2	9	-33
CC(C)NCC(O)COc1ccc(Br)cc1 (stereo not drawn)	-4	1	12*	4	-8	-34
CCOC(=O)C1(CC2CCCCO2)CCN(Cc2nccn2-c2ccc(OC)cc2)CC1 (stereo not drawn)	-3	-4	2	-3	18	-4
C[C@@H](C(=O)NCCc1c[nH]c2ccccc12)[C@@H]1C[C@@]1(C)[C@@H](NC(=O)OCc1ccccc1)c1ccccc1	-2	-3	5	8	19	-15
Cc1nnc(NC(=O)c2nc(S(=O)(=O)Cc3ccccc3)ncc2Cl)s1	2	4	10*	13	-22	-41
Cc1cccc(-c2noc(CCCC(=O)N3CCOCC3)n2)c1	-1	-2	9.8*	3	13	-2
NC(=O)c1ccc(NC(=O)COC(=O)c2n[nH]c3ccccc23)cc1	1	-3	1	6	13	-2
CC(C)n1cnc2c(Nc3cccc(Cl)c3)nc(NCCCO)nc21	-2	-1	-2	-3	4	6
O=C(COC(=O)COc1ccc(Br)cc1)NCc1ccccc1	-1	-2	3	10	8	-8
CC(C)(C)NC(=O)NC(=O)COC(=O)c1ccc(OC(F)F)cc1	2	0	1	-3	-1	5
O=C(Nc1cc(Sc2ccccn2)cc([N+](=O)[O-])c1)c1ccc(Cl)cc1	1	29*	19*	3	-134	-22
SMILES	MC4R barr agon	MOR-DOR ag	HTR5A ag	MC4R antagonist	OPRM1-OPRD1 inv	HTR5A inv ag
COc1ccccc1CC(Cc1nc2ccccc2[nH]1)c1nc2ccccc2[nH]1 (stereo not drawn)	2	15	2	-6	-75	-9
COc1ccc(OC)c(Nc2nc(-c3ccncc3)nc3ccccc23)c1	13*	1	0	11	-5	0
COc1ccc(C(C(=O)NC2CCCCC2)N(C(=O)CCl)c2ccc(C)cc2)cc1 (stereo not drawn)	18*	24*	31*	6	-143	-82
COCCCNC(=O)c1cccn2c(=O)c3cc4ccccc4cc3nc12	9.1*	4	6	-12	-21	6
C/C=C(\C)CN1CCC(n2nccc2NC(=O)CCCc2ccccc2)CC1	-4	-1	12*	1	5	9
Cc1ccc(C(=O)OCC(=O)Nc2sc3c(c2C#N)CCC3)cc1	-1	2	5	3	-11	-6
Cc1cccc(NC(=O)CN2CCOCC2)c1C	0	0	9.8*	-3	-2	-36
COCC(=O)N1CCC(Oc2ccc(C(=O)N3CCCCCC3)cc2)CC1	-2	-4	2	2	11	4
Cc1ccc(-n2ncc(Br)c(Br)c2=O)cc1	1	-3	0	45*	16	0
COc1ccc(C(=O)N2CCN(Cc3ccccc3[N+](=O)[O-])CC2)cc1	0	-2	-2	6	9	5
Cc1nn(C)c(C)c1CN(C)S(=O)(=O)c1ccc2ccccc2c1	1	0	4	0	0	37
O=C(N=Nc1c(O)[nH]c2ccc([N+](=O)[O-])cc12)c1ccccc1[N+](=O)[O-]	0	-4	-7	8	22	17
CCOc1cccc(N2C(=O)CC(NNC(=O)c3ccc(Br)o3)C2=O)c1 (stereo not drawn)	-1	-2	-7	11	11	8
Cc1nnc(NC(=O)Nc2cccc(Cl)c2)s1	0	6	5	-4	-25	-16
NC(=O)CC(NC(=O)c1ccc(Br)cc1)c1ccc(N2CCCCCC2)c([N+](=O)[O-])c1 (stereo not drawn)	-1	0	0	5	2	-5
COCCOC(=O)c1c(C)n(C)c2ccc(OC(=O)c3c(OC)cccc3OC)cc12	-1	-2	11*	5	8	-40
Cc1cccc2c1NC(=O)C2(c1ccc(O)cc1)c1ccc(O)cc1	87*	124*	44*	-18	i	-107
O=C(COC(=O)COc1ccccc1)Nc1ncc(Cl)cc1Cl	-1	-2	1	3	9	-2
FC(F)(F)c1cnc(NNC(=S)Nc2ccc(Cl)cc2)c(Cl)c1	0	-10	-10	23	49*	49*
OCCN=C1CCCc2c1[nH]c1ccc(Cl)cc21	4	3	13*	6	-15	-7
Cc1cccc(N(C)C(=O)COc2cc(=O)n(C)c3ccccc23)c1	-2	-1	11*	11	4	-31
CN(C1CCS(=O)(=O)C1)S(=O)(=O)c1ccccc1[N+](=O)[O-] (stereo not drawn)	-3	0	11*	-2	1	-31
